Key:
Cytotoxicity assay = type: cell-based, rat; details: Sprague-Dawley, rat, primary neonatal rat cardiomyocytes
Outline: (§1)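 Ventricles from 1–3-day-old Sprague-Dawley rats were digested with 0.05% collagenase II/0.05% trypsin at 37°C, pre-plated 1.5 h to remove nonmyocytes, and cultured 3 days in DMEM/10% FBS. Cells were exposed to test compound at 0.01–1000 µM for 72 h (final DMSO ≤0.05%). MTT was added for 4 h at 37°C and absorbance read at 570 nm. TC50 (50% viability loss vs untreated) came from at least three dose-response curves.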

CVB3 (Nancy strain) = assay: Anti-viral activity assay in CVB3-infected cardiomyocytes; type: cell-based, coxsackievirus B3; details: for IC50: Enterovirus B, CVB3, Cardiomyocyte, 72 h; for TI (TC50/IC50): cardiomyocytes
Outline: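 Neonatal rat cardiomyocytes grown to confluence (about 1x10^4 cells/well) were infected with CVB3 (Nancy strain, 100 TCID50) for 2 h in six replicates. Cells were washed three times with PBS, then exposed to serial dilutions of test compound for 72 h. XTT plus phenazine methosulfate was added for 2 h, and OD was read at 450 nm (reference 690 nm). Inhibition was (ODtv−ODcv)/(ODcd−ODcv)x100, giving IC50 and TI (TC50/IC50).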

CVB3-induced myocarditis = assay: CVB3-induced viral myocarditis mouse model, cardiac pathological score; type: in vivo, BALB/c mice; details: for Pathological score (grade): day 7, n=10; for Myocardial damage compared with the infected control (model) group: 20, 40 and 60 mg/kg, day 7
Outline: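 Four-week-old male BALB/c mice (n=10/group, pathogen-free) received CVB3 i.p. at 100xTCID50 in 0.1 ml RPMI 1640. From day 2, interferon alpha was given i.p. once daily, and test compound at 20, 40 or 60 mg/kg was given by oral gavage in 0.5% CMC-saline. On day 7, ventricles were formalin-fixed, paraffin-embedded, cut at 4 µm and H&E stained. Inflamed fraction of the section (eyepiece grid, x200) was graded 0–4 (<25%, 25–50%, 50–75%, >75%).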

CVB3 = assay: Virus titration from heart homogenate of CVB3-infected mice; type: in vivo, BALB/c mice; details: day 7, n=10
[1] = ref Yuan et al., 1992; cited from earlier work
[2] = system: neonatal rat cardiomyocytes; assay: Cytotoxicity assay; type: cell-based; details: for 50% toxic concentration (CC50) fold higher than in the cinnamaldehyde group: cardiomyocytes
Outline: as §1

[3] = 24 h stability in blood at room temperature; type: in vitro ADME, rat; details: unpublished data
[4] = Pharmacokinetics in rats after single oral administration; type: in vivo, rat; details: single oral dose 20 mg/kg, preliminary, unpublished data
TNF-α mRNA = TNF-α mRNA expression in CVB3-infected cardiomyocytes; type: cell-based, rat; details: 10 μM, 12 h
Outline: (§2)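 Neonatal rat cardiomyocytes were infected with CVB3 and then incubated with 10 µM test compound. Cytokine mRNA expression in the cells was measured by real-time PCR after 12 h. Data are given as mean ± SD.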

IL-1β mRNA = IL-1β mRNA expression in CVB3-infected cardiomyocytes; type: cell-based, rat; details: 10 μM, 12 h
Outline: as §2

IL-6 mRNA = IL-6 mRNA expression in CVB3-infected cardiomyocytes; type: cell-based, rat; details: 10 μM, 12 h
Outline: as §2

TNF-α [5] = assay: TNF-α protein expression in CVB3-infected cardiomyocytes; type: cell-based, rat; details: 10 μM, 24 h
Outline: (§3)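 CVB3-infected neonatal rat cardiomyocytes were treated with 10 µM test compound for 24 h. Whole-cell lysates (equal protein) were run on 15% SDS-PAGE and transferred to nitrocellulose. Membranes were blocked in 5% skimmed milk for 2 h at room temperature, probed with cytokine and GAPDH antibodies overnight at 4°C, then with HRP secondary for 1 h, and detected by chemiluminescence. Bands were expressed as ratio to GAPDH (n=3, mean ± SD).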

IL-1β [6] = assay: IL-1β protein expression in CVB3-infected cardiomyocytes; type: cell-based, rat; details: 10 μM, 24 h
Outline: as §3

IL-6 [7] = assay: IL-6 protein expression in CVB3-infected cardiomyocytes; type: cell-based, rat; details: 10 μM, 24 h
Outline: as §3

TNF-α [8] = assay: TNF-α level in culture supernatant of CVB3-infected cardiomyocytes; type: cell-based, rat; details: 10 μM, 72 h; viral control 80.12 ± 8.40
IL-1β [9] = assay: IL-1β level in culture supernatant of CVB3-infected cardiomyocytes; type: cell-based, rat; details: 10 μM, 72 h; viral control 163.64 ± 19.75
IL-6 [10] = assay: IL-6 level in culture supernatant of CVB3-infected cardiomyocytes; type: cell-based, rat; details: 10 μM, 72 h; viral control 337.46 ± 29.22

Structure (SMILES)	CC50 at 72 h (Cytotoxicity assay)	IC50 (CVB3 (Nancy strain))	TI (TC50/IC50) (CVB3 (Nancy strain))	Pathological score (grade) (CVB3-induced myocarditis; 40 mg/kg/day)	Viral titers (CVB3; 40 mg/kg/day)	50% toxic concentration (CC50) fold higher than in the cinnamaldehyde group [2]	Pathological score (grade) (CVB3-induced myocarditis; 20 mg/kg/day, oral gavage)	Pathological score (grade) (CVB3-induced myocarditis; 60 mg/kg/day, oral gavage)	Myocardial damage compared with the infected control (model) group (CVB3-induced myocarditis)	Viral titers (CVB3; 20 mg/kg/day, oral gavage)	Stability in blood [3]	Time at which peak concentration was achieved after oral administration [4]	TNF-α mRNA expression (TNF-α mRNA)	IL-1β mRNA expression (IL-1β mRNA)	IL-6 mRNA expression (IL-6 mRNA)	CVB3-mediated TNF-α expression (Western blot) (TNF-α [5])	CVB3-mediated IL-1β expression (Western blot) (IL-1β [6])	CVB3-mediated IL-6 expression (Western blot) (IL-6 [7])	further results
O=CC=Cc1ccccc1 [Cinnamaldehyde, 3-phenyl-2-propenal, reference compound]	0.98 ± 0.12 µM	24.2 ± 4.77 µM	0.04	2.40 ± 0.50 grade	2.80 ± 0.63 Log TCID50/mg	–	–	–	–	–	–	–	–	–	–	–	–	–	Half-life in rat blood [1]: 4 min
Cc1ccc(/C=C/C=O)cc1 [Compound 1, (E)-3-p-tolylacrylaldehyde]	3.96 ± 0.29 µM	–	–	–	–	–	–	–	–	–	–	–	–	–	–	–	–	–	–
O=C/C=C/c1ccc(Cl)cc1 [Compound 2, (E)-3-(4-chlorophenyl) acrylaldehyde]	6970 µM	2110 µM	3.31	2.85 ± 0.70 grade	3.20 ± 0.63 Log TCID50/mg	7114 fold	2.85 ± 0.70 grade	2.75 ± 0.60 grade	no significant difference	3.30 ± 0.48 Log TCID50/mg	stable for 24 h	about 1.2 h	–	–	–	–	–	–	CC50 ([2]; neonatal rat cardiomyocytes, 0.01–1000 μM, 72 h, MTT, called TC50 in methods): no obvious cytotoxicity; Viral titers (CVB3; 60 mg/kg/day, oral gavage): 3.10 ± 0.57 Log TCID50/mg
COc1ccc(/C=C/C=O)cc1 [Compound 3, (E)-3-(4-methoxyphenyl)acrylaldehyde]	7.88 ± 0.82 µM	–	–	–	–	–	–	–	–	–	–	–	–	–	–	–	–	–	–
Cc1ccc(/C=C(\Br)C=O)cc1 [Compound 4, (Z)-2-bromo-3-p-tolylacrylaldehyde]	38.6 ± 4.89 µM	11.4 ± 2.22 µM	3.39	2.10 ± 0.60 grade	2.90 ± 0.57 Log TCID50/mg	39 fold	2.80 ± 0.70 grade	1.90 ± 0.60 grade	significantly reduced	3.10 ± 0.74 Log TCID50/mg	stable for 24 h	~3.3 h	inhibited	inhibited	inhibited	markedly diminished	markedly diminished	markedly diminished	–
O=C/C(Br)=C/c1ccc(Cl)cc1 [Compound 5, (Z)-2-bromo-3-(4-chlorophenyl) acrylaldehyde]	85.7 ± 7.63 µM	2.12 ± 0.37 µM	40.42	1.75 ± 0.60 grade	–	87 fold	1.95 ± 0.40 grade	1.30 ± 0.50 grade	significantly reduced	2.80 ± 0.42 Log TCID50/mg	stable for 24 h	~2.1 h	inhibited	inhibited	inhibited	markedly diminished	markedly diminished	markedly diminished	TNF-α level in culture supernatant (TNF-α [8]): 43.60 ± 4.77 pg/mL; IL-1β level in culture supernatant (IL-1β [9]): 112.72 ± 13.60 pg/mL; IL-6 level in culture supernatant (IL-6 [10]): 232.80 ± 19.62 pg/mL
